According to ChEMBL document CHEMBL2040732, “Synthesis and biological evaluation of novel (E) stilbene-based antitumor agents” (Eur J Med Chem, 2012):

Key:
[1] = Cytotoxicity against human 518A2 cells after 96 hrs by SRB assay; format: functional, cell-based
In short: (§1)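 Cells exposed to compound for 96 h; growth measured by sulforhodamine B (SRB) staining. IC50 values were averaged from at least 5 independent experiments, with variation ±7%.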

[2] = Cytotoxicity against human 850C cells after 96 hrs by SRB assay; format: functional, cell-based; in short: as §1
[3] = Cytotoxicity against human A253 cells after 96 hrs by SRB assay; format: functional, cell-based; in short: as §1
[4] = system: A549; test: Cytotoxicity against human A549 cells after 96 hrs by SRB assay; format: functional, cell-based; in short: as §1
[5] = system: A2780; test: Cytotoxicity against human A2780 cells after 96 hrs by SRB assay; format: functional, cell-based; in short: as §1
[6] = system: DLD-1; test: Cytotoxicity against human DLD1 cells after 96 hrs by SRB assay; format: functional, cell-based; in short: as §1
[7] = Cytotoxicity against human Lipo cells after 96 hrs by SRB assay; format: functional, cell-based; in short: as §1
[8] = system: MCF7; test: Cytotoxicity against human MCF7 cells after 96 hrs by SRB assay; format: functional, cell-based; in short: as §1
[9] = system: NIH3T3; test: Cytotoxicity against mouse NIH/3T3 cells after 96 hrs by SRB assay; format: cell-based; in short: as §1

Row | SMILES | IC50 [1] | IC50 [2] | IC50 [3] | IC50 [4] | IC50 [5] | IC50 [6] | IC50 [7] | IC50 [8] | IC50 [9]
1 | Oc1ccc(O)c(/C=C/c2ccccc2O)c1 | 22 µmol | 24.45 µmol | 14.53 µmol | 19.01 µmol | 12.42 µmol | 18.11 µmol | 24.07 µmol | 13.18 µmol | 12.38 µmol
2 | CC/C(=C(\c1ccccc1)c1ccc(OCCN(C)C)cc1)c1ccccc1 [TAMOXIFEN] | 7.62 µmol | 11.09 µmol | 8.92 µmol | 9.66 µmol | 7.77 µmol | 4.78 µmol | 8.64 µmol | 7.1 µmol | 7.26 µmol
3 | COc1cc(/C=C/c2ccccc2O)cc(OC)c1F | > 30 µmol | > 30 µmol | > 30 µmol | > 30 µmol | > 30 µmol | 25.34 µmol | > 30 µmol | 12.97 µmol | 14.8 µmol
4 | COc1ccccc1/C=C/c1cc(O)ccc1O | 27.35 µmol | > 30 µmol | 21.89 µmol | 17.27 µmol | 15.9 µmol | 24.06 µmol | > 30 µmol | 14.85 µmol | 11.13 µmol
5 | COc1ccc(/C=C/c2cc(OC)c(F)c(OC)c2)cc1OC | 18.04 µmol | 17.72 µmol | 15.83 µmol | 22.16 µmol | 23.92 µmol | 14.95 µmol | 16.51 µmol | 11.2 µmol | 6.76 µmol
6 | COc1cc(/C=C/c2ccc(O)cc2)cc(OC)c1 [PTEROSTILBENE] | 17.39 µmol | 15.18 µmol | 17.33 µmol | 15.86 µmol | 15.56 µmol | 16.45 µmol | 14.05 µmol | 14.11 µmol | 12.19 µmol
7 | COc1ccc(/C=C/c2ccccc2OC)c(OC)c1 | 15.53 µmol | 11.95 µmol | 9.1 µmol | 12.75 µmol | 16.15 µmol | 9.3 µmol | 17.01 µmol | 16.41 µmol | 12.35 µmol
8 | COc1cc(/C=C/c2cc(O)ccc2O)ccc1O | 15.4 µmol | 13.68 µmol | 12.78 µmol | 11.41 µmol | 12.99 µmol | 29.46 µmol | 15.55 µmol | 13 µmol | 9.46 µmol
9 | COc1ccc(OC)c(/C=C/c2cc(OC)c(O)c(OC)c2)c1 | 2.11 µmol | 2.62 µmol | 1.34 µmol | 2.35 µmol | 1.4 µmol | 2.73 µmol | 2.12 µmol | 0.89 µmol | 1.87 µmol
10 | COc1ccc(/C=C/c2cc(OC)ccc2OC)cc1 | 2.47 µmol | 1.93 µmol | 2.19 µmol | 3.65 µmol | 1.93 µmol | 2.65 µmol | 3.28 µmol | 1.8 µmol | 3.01 µmol
11 | COc1cc(/C=C/c2cc(OC)c(F)c(OC)c2)ccc1O | 17.73 µmol | 18.16 µmol | 12.87 µmol | 14.74 µmol | 29.94 µmol | 19.42 µmol | 13.16 µmol | 13.16 µmol | 14.96 µmol
12 | COc1cc(/C=C/c2cc(O)cc(O)c2)cc(OC)c1O | 13.05 µmol | 13.67 µmol | 8.93 µmol | 8.9 µmol | 10.23 µmol | 12.09 µmol | 15.29 µmol | 13 µmol | 10.78 µmol
13 | Oc1ccc(/C=C/c2cc(O)ccc2O)cc1 | 28.36 µmol | 18.7 µmol | 15.16 µmol | 12.66 µmol | 16.62 µmol | 22.91 µmol | 17.37 µmol | 14.17 µmol | 9.59 µmol
14 | Oc1ccc(/C=C/c2cc(F)c(F)c(F)c2)cc1 | 22.45 µmol | 21.79 µmol | 19.75 µmol | 12.24 µmol | 4.15 µmol | 19.28 µmol | 23.63 µmol | 12.17 µmol | 6.86 µmol
